The target in the experiment is Metabotropic glutamate receptor 5 (Homo sapiens, UniProt P41594). Briefly: Displacement of [3H]M-MPEP from mGluR5 (unknown origin) at 1 uM measured after 60 mins relative to control. In short, it runs like this:
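Rat cerebrocortical membranes or membranes from A18 cells expressing human mGlu5a, incubated with [³H]M-MPEP and test compound at 1 µM in 50 mM Tris pH 7.6 with 2 mM MgCl₂ and 2 mM CaCl₂, 60 min at 25°C. Non-specific binding was taken with […]. Result is % displacement, run in duplicate or triplicate.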
For orientation: Displacement assays read how much labelled ligand stays bound in the presence of the test substance.
Sequence of Metabotropic glutamate receptor 5 (P41594 21-1212 limits assumed): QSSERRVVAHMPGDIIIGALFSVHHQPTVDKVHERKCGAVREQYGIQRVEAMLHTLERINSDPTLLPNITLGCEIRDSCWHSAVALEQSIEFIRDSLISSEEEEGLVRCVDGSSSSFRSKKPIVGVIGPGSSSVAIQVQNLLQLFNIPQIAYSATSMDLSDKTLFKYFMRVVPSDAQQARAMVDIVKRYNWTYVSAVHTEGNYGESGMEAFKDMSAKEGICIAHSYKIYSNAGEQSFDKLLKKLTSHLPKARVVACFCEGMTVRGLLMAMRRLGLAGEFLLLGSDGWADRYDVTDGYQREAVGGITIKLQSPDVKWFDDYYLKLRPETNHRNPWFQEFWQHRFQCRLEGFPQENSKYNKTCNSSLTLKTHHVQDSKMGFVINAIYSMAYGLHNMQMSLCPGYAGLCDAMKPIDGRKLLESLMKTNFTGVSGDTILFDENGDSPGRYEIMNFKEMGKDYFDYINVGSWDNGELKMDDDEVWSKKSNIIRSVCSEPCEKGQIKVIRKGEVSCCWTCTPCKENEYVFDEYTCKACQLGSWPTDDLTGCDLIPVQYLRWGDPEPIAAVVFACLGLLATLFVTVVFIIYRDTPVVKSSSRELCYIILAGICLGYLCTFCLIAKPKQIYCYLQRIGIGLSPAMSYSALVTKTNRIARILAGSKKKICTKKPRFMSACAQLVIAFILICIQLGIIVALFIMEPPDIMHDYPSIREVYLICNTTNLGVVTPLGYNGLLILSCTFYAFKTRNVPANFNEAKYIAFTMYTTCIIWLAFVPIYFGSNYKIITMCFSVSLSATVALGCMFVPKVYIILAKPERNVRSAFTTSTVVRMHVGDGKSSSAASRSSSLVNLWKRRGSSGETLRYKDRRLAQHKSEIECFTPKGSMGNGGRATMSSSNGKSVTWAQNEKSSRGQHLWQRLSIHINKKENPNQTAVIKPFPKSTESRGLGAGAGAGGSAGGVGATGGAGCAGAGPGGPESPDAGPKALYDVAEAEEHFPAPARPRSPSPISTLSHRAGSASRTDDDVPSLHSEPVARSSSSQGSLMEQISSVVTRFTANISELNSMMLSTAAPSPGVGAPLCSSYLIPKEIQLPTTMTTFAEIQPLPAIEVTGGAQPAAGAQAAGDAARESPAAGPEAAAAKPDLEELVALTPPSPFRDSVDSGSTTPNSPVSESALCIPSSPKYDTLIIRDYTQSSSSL
In turn, `CC1CCN(c2c(S(=O)(=O)c3ccc(C#N)cc3)cnc3cc(Cl)ccc23)CC1` returned an inhibition of 70%. The result for `Cc1cc(C)cc(S(=O)(=O)c2cnc3ccc(C)cc3c2N2CCOCC2)c1` reads 47%; that for `O=S(=O)(c1ccc(Cl)cc1)c1cnc2c(F)cccc2c1N1CCOCC1`, 52%. The result for `Cc1ccc2ncc(S(=O)(=O)c3ccc(Cl)cc3)c(N3CCOCC3)c2c1` reads 89%; that for `O=S(=O)(c1ccc(Cl)c(Cl)c1)c1cnc2ccc(F)cc2c1N1CCOCC1`, 68%; that for `N#Cc1cccc(S(=O)(=O)c2cnc3cc(F)ccc3c2N2CCOCC2)c1`, 71 to 71.4%. `CC1CCN(c2c(S(=O)(=O)c3ccc(Cl)c(Cl)c3)cnc3cc(F)ccc23)CC1`: the inhibition was 94%. In the case of `COc1ccc2ncc(S(=O)(=O)c3ccc(C)cc3)c(N3CCC(C)CC3)c2c1`, the inhibition is 90%. The result for `CC1CCN(c2c(S(=O)(=O)c3ccccc3)cnc3c(F)cccc23)CC1` reads 13%; that for `COc1cccc(S(=O)(=O)c2cnc3ccc(OC)cc3c2N2CCC(C)CC2)c1`, 0%. The result for `O=S(=O)(c1cccc(F)c1)c1cnc2cc(Cl)ccc2c1N1CCOCC1` reads 32%; that for `Cc1ccc(S(=O)(=O)c2cnc3ccc(Cl)cc3c2N2CCC(C)CC2)cc1`, 95%; that for `COc1ccc2ncc(S(=O)(=O)c3cccc(F)c3)c(N3CCC(C)CC3)c2c1`, 68%.

Take `CC1CCN(c2c(S(=O)(=O)c3cc(Cl)cc(Cl)c3)cnc3c(F)cccc23)CC1`: the inhibition came to 82%. The compound `N#Cc1cccc(S(=O)(=O)c2cnc3cc(F)ccc3c2N2CCSCC2)c1` came in with an inhibition of 80.9%.

Turning to `O=S(=O)(c1ccc(Cl)c(Cl)c1)c1cnc2cc(F)ccc2c1N1CCOCC1`, the inhibition was 86%. For the compound `COc1ccc2ncc(S(=O)(=O)c3ccc(Cl)cc3)c(N3CCC(C)CC3)c2c1`, the inhibition is 91%. The result for `O=S(=O)(c1ccc(F)c(Cl)c1)c1cnc2cc(Cl)ccc2c1N1CCOCC1` reads 83%; that for `O=S(=O)(c1ccc(F)c(Cl)c1)c1cnc2ccc(Cl)cc2c1N1CCOCC1`, 39%; that for `Cc1ccc(S(=O)(=O)c2cnc3cc(Cl)ccc3c2N2CCC(C)CC2)cc1F`, 85%.

Compound `COc1ccc2ncc(S(=O)(=O)c3cc(C)cc(C)c3)c(N3CCOCC3)c2c1` returned an inhibition of 11%. The result for `Cc1ccc2ncc(S(=O)(=O)c3ccc(C)c(F)c3)c(N3CCC(C)CC3)c2c1` reads 91%.

For the compound `CC1CCN(c2c(S(=O)(=O)c3cc(F)cc(F)c3)cnc3cc(F)ccc23)CC1`, the inhibition is 77 to 77.2%.

The compound `Cc1ccc(S(=O)(=O)c2cnc3ccc(F)cc3c2N2CCC(C)CC2)cc1C` gave an inhibition of 92%. Take `CC1CCN(c2c(S(=O)(=O)c3ccc(Cl)c(Cl)c3)cnc3cc(Cl)ccc23)CC1`: the inhibition turned out to be 89%. On to `O=S(=O)(c1ccc(Cl)cc1)c1cnc2cc(Cl)ccc2c1N1CCOCC1`, for which the inhibition is 55%.

The compound `Cc1ccc2ncc(S(=O)(=O)c3ccc(F)cc3)c(N3CCC(C)CC3)c2c1` registered an inhibition of 90%. The result for `COc1cccc(S(=O)(=O)c2cnc3ccc(F)cc3c2N2CCC(C)CC2)c1` reads 90%; that for `N#Cc1ccc(S(=O)(=O)c2cnc3cc(Cl)ccc3c2N2CCOCC2)cc1`, 2%; that for `CC1CCN(c2c(S(=O)(=O)c3cc(F)cc(F)c3)cnc3c(F)cccc23)CC1`, 9%. In turn, `O=S(=O)(c1cc(F)cc(F)c1)c1cnc2c(F)cccc2c1N1CCOCC1` had an inhibition of 52%. In turn, `CC1CCN(c2c(S(=O)(=O)c3ccc(F)c(F)c3)cnc3ccc(Cl)cc23)CC1` had an inhibition of 72%. In the case of `Cc1ccc2ncc(S(=O)(=O)c3ccc(F)c(F)c3)c(N3CCOCC3)c2c1`, the inhibition was 24%. Compound `COCC1CCN(c2c(S(=O)(=O)c3cccc(F)c3)cnc3cc(F)ccc23)CC1` yielded an inhibition of 70.5%. The compound `CC1CCN(c2c(S(=O)(=O)c3ccc(F)c(F)c3)cnc3c(F)cccc23)CC1` showed an inhibition of 93%. The result for `O=S(=O)(c1ccc(Cl)c(Cl)c1)c1cnc2cc(Cl)ccc2c1N1CCOCC1` reads 86%. With `O=S(=O)(c1ccc(F)c(F)c1)c1cnc2ccc(F)cc2c1N1CCOCC1`, the inhibition is 10%. `O=S(=O)(c1ccc(F)c(Cl)c1)c1cnc2ccc(F)cc2c1N1CCOCC1` came in with an inhibition of 58%. In turn, `COc1ccc(S(=O)(=O)c2cnc3ccc(F)cc3c2N2CCC(C)CC2)cc1OC` had an inhibition of 54%. Compound `CC1CCN(c2c(S(=O)(=O)c3cc(Cl)cc(Cl)c3)cnc3ccc(F)cc23)CC1` had an inhibition of 69%. For `O=S(=O)(c1ccc(Cl)cc1)c1cnc2cc(F)ccc2c1N1CCOCC1`, the inhibition is 50%.

`COc1ccc(S(=O)(=O)c2cnc3ccc(C)cc3c2N2CCC(C)CC2)cc1Cl`: the inhibition was 93%. The result for `Cc1ccc2ncc(S(=O)(=O)c3cc(F)cc(F)c3)c(N3CCC(C)CC3)c2c1` reads 72%; that for `Cc1ccc2ncc(S(=O)(=O)c3ccc(C)c(F)c3)c(N3CCOCC3)c2c1`, 33%; that for `CC1CCN(c2c(S(=O)(=O)c3ccc(F)c(F)c3)cnc3cc(Cl)ccc23)CC1`, 90%. Turning to `Cc1ccc2ncc(S(=O)(=O)c3cccc(F)c3)c(N3CCOCC3)c2c1`, the inhibition was determined as 10%. For the compound `COc1ccc2ncc(S(=O)(=O)c3cccc(C#N)c3)c(N3CCC(C)CC3)c2c1`, the inhibition amounted to 90%. The result for `COc1ccc(S(=O)(=O)c2cnc3cc(F)ccc3c2N2CCOCC2)cc1OC` reads 5%; that for `Cc1cc(C)cc(S(=O)(=O)c2cnc3ccc(C)cc3c2N2CCC(C)CC2)c1`, 80%. On to `Cc1ccc(S(=O)(=O)c2cnc3cc(Cl)ccc3c2N2CCOCC2)cc1C`, for which the inhibition amounted to 87%. The result for `Cc1ccc(S(=O)(=O)c2cnc3ccc(Cl)cc3c2N2CCOCC2)cc1C` reads 90%; that for `COCC1CCN(c2c(S(=O)(=O)c3ccc(F)cc3)cnc3cc(F)ccc23)CC1`, 76.1%. As for `O=S(=O)(c1cccc(Cl)c1)c1cnc2ccc(F)cc2c1N1CCOCC1`, the inhibition is 40%. The result for `O=S(=O)(c1ccc(F)cc1)c1cnc2cc(Cl)ccc2c1N1CCC(CO)CC1` reads 75%. The compound `Cc1ccc2ncc(S(=O)(=O)c3cc(Cl)cc(Cl)c3)c(N3CCOCC3)c2c1` yielded an inhibition of 70%. `Cc1ccc(S(=O)(=O)c2cnc3cc(Cl)ccc3c2N2CCOCC2)cc1F` displayed an inhibition of 38%. Turning to `COc1ccc(S(=O)(=O)c2cnc3cc(Cl)ccc3c2N2CCOCC2)cc1Cl`, the inhibition amounted to 62%.

Consider `O=S(=O)(c1ccccc1)c1cnc2ccccc2c1Nc1ccccc1`, for which the inhibition was 3.6%.

`CCN1CCN(c2c(S(=O)(=O)c3ccccc3)cnc3ccccc23)CC1`: the inhibition came to 1.7%. Take `COc1ccc(S(=O)(=O)c2cnc3cc(Cl)ccc3c2N2CCOCC2)cc1`: the inhibition came to 41%. `COc1ccc2ncc(S(=O)(=O)c3ccc(C)c(Cl)c3)c(N3CCC(C)CC3)c2c1` came in with an inhibition of 85%. Take `COc1ccc(S(=O)(=O)c2cnc3cc(F)ccc3c2N2CCC(C)CC2)cc1OC`: the inhibition came to 83%. Regarding `CC1CCN(c2c(S(=O)(=O)c3ccccc3)cnc3ccc(Cl)cc23)CC1`, the inhibition amounted to 59%. Compound `COc1ccc(S(=O)(=O)c2cnc3ccc(OC)cc3c2N2CCC(C)CC2)cc1` came in with an inhibition of 41%. The result for `COc1cccc(S(=O)(=O)c2cnc3cc(F)ccc3c2N2CCC(C)CC2)c1` reads 90%; that for `Cc1ccc(S(=O)(=O)c2cnc3cc(F)ccc3c2N2CCOCC2)cc1F`, 51%.

On to `COc1ccc2ncc(S(=O)(=O)c3ccc(C#N)cc3)c(N3CCOCC3)c2c1`, for which the inhibition worked out at 2%. On to `Cc1ccc(S(=O)(=O)c2cnc3cc(F)ccc3c2N2CCC(C)CC2)cc1Cl`, for which the inhibition was 93%. Compound `O=S(=O)(c1ccccc1)c1cnc2cc(Cl)ccc2c1N1CCOCC1` registered an inhibition of 5%. The result for `CC1CCN(c2c(S(=O)(=O)c3ccc(Cl)cc3)cnc3ccc(F)cc23)CC1` reads 80%. The result for `Cc1ccc(S(=O)(=O)c2cnc3ccc(F)cc3c2N2CCC(C)CC2)cc1F` reads 86%; that for `O=S(=O)(c1ccc(Cl)cc1)c1cnc2ccc(Cl)cc2c1N1CCOCC1`, 15%; that for `CC1CCN(c2c(S(=O)(=O)c3ccccc3)cnc3cc(Cl)ccc23)CC1`, 93%.

Take `Cc1ccc(S(=O)(=O)c2cnc3ccc(F)cc3c2N2CCOCC2)cc1Cl`: the inhibition is 69%. The result for `O=S(=O)(c1ccc(F)c(F)c1)c1cnc2ccc(Cl)cc2c1N1CCOCC1` reads 2%; that for `COc1ccc(S(=O)(=O)c2cnc3ccc(F)cc3c2N2CCOCC2)cc1`, 18%; that for `COc1ccc(S(=O)(=O)c2cnc3c(F)cccc3c2N2CCOCC2)cc1`, 33%. With `O=S(=O)(c1ccc(F)c(F)c1)c1cnc2c(F)cccc2c1N1CCOCC1`, the inhibition came out at 57%.

`CC1CCN(c2c(S(=O)(=O)c3cccc(Cl)c3)cnc3ccc(Cl)cc23)CC1` displayed an inhibition of 92%.

`Cc1ccc(S(=O)(=O)c2cnc3cc(F)ccc3c2N2CCOCC2)cc1Cl`: the inhibition is 84%. The result for `CC1CCN(c2c(S(=O)(=O)c3cccc(C#N)c3)cnc3ccc(Cl)cc23)CC1` reads 90%. Turning to `Cc1ccc2ncc(S(=O)(=O)c3cccc(Cl)c3)c(N3CCOCC3)c2c1`, the inhibition stood at 44%.

On to `O=S(=O)(c1ccc(F)cc1)c1cnc2cc(F)ccc2c1N1CCSCC1`, for which the inhibition is 62.7%. The result for `Cc1ccc(S(=O)(=O)c2cnc3cc(Cl)ccc3c2N2CCOCC2)cc1` reads 12%; that for `Cc1cc(C)cc(S(=O)(=O)c2cnc3ccc(F)cc3c2N2CCOCC2)c1`, 43%. The result for `COc1ccc2ncc(S(=O)(=O)c3cc(C)cc(C)c3)c(N3CCC(C)CC3)c2c1` reads 79%; that for `Cc1cc(C)cc(S(=O)(=O)c2cnc3cc(F)ccc3c2N2CCOCC2)c1`, 58%.

For orientation: inhibition means the percentage by which the read-out fell short of the control.

Source of the values: ChEMBL document CHEMBL4052615, “Discovery of 4-amino-3-arylsulfoquinolines, a novel non-acetylenic chemotype of metabotropic glutamate 5 (mGlu5) receptor negative allosteric modulators” (Eur J Med Chem, 2017).
